Measured values: the RNAGym collection of RNA variant scans (doi:10.1126/science.aae0568)
This sample holds only a part of the variants without activity.

B1: tRNA (parent)
chain: GUUCCGUUGGCGUAAUGGUAACGCGUCUCCCUCCUAAGGAGAAGACUGCGGGUUCGAGUCCCGUACGGAACG

Variants of: B1
Assay: yeast fitness relative to wild type (ratio to wild type); higher = fitter; tRNA-Arg(CCU), competitive growth, 37 C, YPD
Method in brief: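 Variants of the tRNA-Arg(CCU) gene were chemically synthesised with a 3% per-site mutation rate across 69 sites and placed at the native genomic locus in Saccharomyces cerevisiae. Six parallel replicates of the pooled strains were competed in YPD at 37°C for 24 hours, and gene amplicons from the start and end populations were read by 100-nucleotide paired-end sequencing. Darwinian fitness relative to wild type was derived from changes in genotype frequencies. Genotypes required ≥ 100 starting reads, and estimates < 0.5 were set to 0.5.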

Variant | yeast fitness
GUUCUGUAGGCGUAAUGGUAACGCGUCUCCCUCCUAACGAGCAGACUGCGGGUUCGAGUCCCAUACGGAACG [C5U U8A G38C A42C G63A] | 0.534
GUUCUGUAGGCGUAAUGGUAACGCGUCUCCCUCCUAAGGAGAAGACUGCGGGUUCGAGUCCCGUACGAAACG [C5U U8A G68A] | 0.544
GUUCUGUCGGCGUAAUGGUGACGCGUCUCACUCCUAAGGAGAAGACUGCGGGUUCGAGUCCCGUACGUAACG [C5U U8C A20G C30A G68U] | ≤ 0.5
GUUCUGUCGGCGUAAUGGUAACGCGUUUCCCUCCUAAGGAGAAGACUACGGGUUCGAGUCCAGUAUGGAACG [C5U U8C C27U G48A C62A C66U] | ≤ 0.5
GUUCUGUCGGCGUAAUGGUAACGCGUCUGCCUCCUAAGGAGAAGACUGCGGGGUCGAGUCCCGUACGGAACG [C5U U8C C29G U53G] | ≤ 0.5
GUUCUGUCGGCGUAAUGGUAACGCGUCUCGGUCCUAAGGAGAAGACUGCGGGUUCGAGUCCCGUCCGGAACG [C5U U8C C30G C31G A65C] | ≤ 0.5
GUUCUGUCGGCGUAAUGGUAACGCGUCUCCCUCCUAAGGACAAGACUGCGGGUUCGAGUCCCGUACGGAACG [C5U U8C G41C] | 0.542
GUUCUGUCGGCGUAAUGGUAACGCGACUCCCUCCUAAGGAGAAGACUGCGGGUUCGAGUCCCGUACGGAACG [C5U U8C U26A] | 0.727
GUUCUGUGGGCGUAAUGGUGACGCGUCUCCCUCAUAAGGAGAAGACUGCGGGUUCGAGUCCCGUACGGAACG [C5U U8G A20G C34A] | ≤ 0.5
GUUCUGUGGGCGUAAUGGUAACGCGUCCCCCUCCUGAGGAGAAGACUGCGGGUUCGAGUCCCGUACGGAACG [C5U U8G U28C A36G] | ≤ 0.5
GUUCUGUUGGCGAAAUGGUAACGCGUCUCCCUCCUAAGGAGAAGACUGCGGGUUCGAGUCCCGUACGGAACG [C5U U13A] | 0.842
GUUCUGUUGGCGAAAUGGUAACGUGUCUCCCUCCUAAGGAGAAGCCUGCGGGUUCGAGUCCCGUACGGAACG [C5U U13A C24U A45C] | 0.671
GUUCUGUUGGCGAAAUGGUAACGCGUGUCCCUCCUAAGGAGAAGACUGCGGGUUCGCGUCCCGUACAGUACG [C5U U13A C27G A57C G67A A69U] | ≤ 0.5
GUUCUGUUGGCGAAAUGGUAACGCGUCUACGUCCUAAGGAGAAGACUGCGGGUUCGAGUCCCGUACGGAACG [C5U U13A C29A C31G] | ≤ 0.5
GUUCUGUUGGCGAAAUGGUAACGCGUCUGCAUCCUAAGGAGAAGACUGCGGGUUCGAGUCCCCUACGGAACG [C5U U13A C29G C31A G63C] | 0.533
GUUCUGUUGGCGAAAUGGUAACGCGUCUCCCUCCUAAGGAGAAGAAUGCGGGUUCGAGUCCUGUAUGGAACG [C5U U13A C46A C62U C66U] | ≤ 0.5
GUUCUGUUGGCGAAAUGGUAACGCGUCUCCCUCCUAAGGAGAAGACUGCGGGUUCGAGUCCUGUCCGGAACG [C5U U13A C62U A65C] | ≤ 0.5
GUUCUGUUGGCGAAAUGGUAACGCGUCUCCCUCCUAACGAGAAGACGGCGGGUUCGAGUCCUGUACGGAACG [C5U U13A G38C U47G C62U] | ≤ 0.5
GUUCUGUUGGCGCAAUGGUAACGCGUCUCCCUCCUAAGGAGAAGACUGCGGGUUCGAGUCCCGUACGGAACG [C5U U13C] | 0.911

Variant | yeast fitness
GUUCUGUUGGCGCAAUGGUAACGGGCCUCCCUCCUAGUGAGAAGACUGCGGGUGCGAGUCGCGUACGGAACG [C5U U13C C24G U26C A37G G38U U54G C61G] | ≤ 0.5
GUUCUGUUGGCGCAAUGGUAACGCGUCUCCCUCCUAAGGAGAAGACUGCGGGUUCGAGUCUCGUACGGAACG [C5U U13C C61U] | 0.673
GUUCUGUUGGCGGAAUGGUAACGCGUCUCCCUCCUAAGGAGAAGACUGCGGGUUCGAGUCCCGUACGGUACG [C5U U13G A69U] | 0.76
GUUCUGUUGGCGUAAAGGUAACGCGUCUCCCUUCUAAGGAGAAGACUGAGGGUUCGAGUCCCGUACGGAACG [C5U U16A C33U C49A] | ≤ 0.5
GUUCUGUUGGCGUAAAGGUAACGCGUCUCCCUUCUAAGGAGAAGACUGCGGGUUCGAGUCGCGUACGGAUCG [C5U U16A C33U C61G A70U] | ≤ 0.5
GUUCUGUUGGCGUAAAGGUAACGCGUCUCCCUCAUAAGGAGAAGACUGCGGGUUCGAGUCCCGUACGGAGCG [C5U U16A C34A A70G] | ≤ 0.5
GUUCUGUUGGCGUAAAGGUAACACCUCUCCCUCCUAAGGAGAAGACUGCGGGUUCGAGUCCCGUACGGAACG [C5U U16A G23A G25C] | ≤ 0.5
GUUCUGUUGGCGUAAAGGUAACGCGUCUCCCUCCUAAAGAGGAGACUGCGGGUUCGAGUCCCGGACGGAACG [C5U U16A G38A A42G U64G] | ≤ 0.5
GUUCUGUUGGCGUAAAGGUAACGCGUCUCCCUCCUAAGGAGAAGACUGCGGGUUCGAGUCCCAUACGGAACG [C5U U16A G63A] | ≤ 0.5
GUUCUGUUGGCGUAAAGGUAACGCGUCUCCCUCCUAAGGAGAAGACCGCGGGUUCGAGUCCCGUACGGAACG [C5U U16A U47C] | 0.785
GUUCUGUUGGCGUAACGGUAACGCGUCUCCAUCCUAAGGAGAAGACUGCGGGUUCGAGUCCCGUACCGAACG [C5U U16C C31A G67C] | ≤ 0.5
GUUCUGUUGGCGUAACGGUAACGCGUCUCCCUCCUAAGGAGAAGACUGCGGGUUAGAGUCCCGUACGGAACG [C5U U16C C55A] | 0.627
GUUCUGUUGGCGUAACGAUAACGCGUCUCACUCCUAAGGAGAAGACUGCGGGUUCGAAUCCCGUACGUAACG [C5U U16C G18A C30A G58A G68U] | ≤ 0.5
GUUCUGUUGGCGUAAGGGUAACGCGUCUCCCUCCUAAGGGGUAGACUGCGGAUUCGAGUCCCGUACGGAACG [C5U U16G A40G A42U G52A] | ≤ 0.5
GUUCUGUUGGCGUAAGGGUAACGCGUCUCCCUCCUAAGGAGAGGACUGCGGGUUCGAGUCCCGUACCGAACG [C5U U16G A43G G67C] | ≤ 0.5
GUUCUGUUGGCGUAAGGGUAACGCGUCUCCCUCCUAAGGAGAUGACUGCGGGUUCGAAUCCCGUACGGAACG [C5U U16G A43U G58A] | ≤ 0.5
GUUCUGUUGGCGUAAGGGUAACGCGUCUCCCUCCUAAGGAGAAGACUGCGGGUUCGAGUCCCGUGUGGAACG [C5U U16G A65G C66U] | ≤ 0.5
GUUCUGUUGGCGUAAGGGUAACGCGUCUCCCUCCUAAGGACAAGACUGCGAGUUCGAGUGCCGUACGGAUCG [C5U U16G G41C G51A C60G A70U] | ≤ 0.5
GUUCUGUUGGCGUAAGGGUAACGCGUCUCCCUCCAAAGGAGAAGACUGCGGGUUCGAGUCCCGUACGGAACG [C5U U16G U35A] | ≤ 0.5
